In assay [1] the test system is Influenza A virus. Briefly: Antiviral activity against Influenza A virus (A/WSN/1933(H1N1)) infected in dog MDCK cells after 3 days by CPE assay. It is filed as functional, organism-based. As to conditions: 72 h. The procedure, abridged:
(§1)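 Cytopathic effect (CPE) assay measuring inhibition of virus replication in MDCK cells. Strains were A/WSN/33 (H1N1, M2-resistant) and A/Hong Kong/8/68 (H3N2, M2-sensitive). Ribavirin served as the positive control. Values reported as IC50.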

The next assay deals with MOLT-4. Briefly: Cytotoxicity against human MOLT4 cells by MTT assay. Type of assay: functional, cell-based. In short, it runs like this: (§2)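 MTT assay on the human tumour lines U937 (leukemic monocyte lymphoma), K562 (erythroid leukemia), BGC-823 (gastric carcinoma), MOLT-4 (acute lymphoblastic leukemia), MCF-7 (breast adenocarcinoma) and A549 (lung carcinoma). Taxol served as the positive control. Values reported as IC50.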
A general note: Tetrazolium assays rely on reduction of a dye to a coloured formazan, in cell work by metabolically active cells.

Assay [2] has as its system Influenza A virus. Briefly: Antiviral activity against Influenza A virus A/Hong Kong/8/68(H3N2) infected in dog MDCK cells after 3 days by CPE assay. It is filed as functional, organism-based. As to conditions: 72 h. The procedure, abridged:
as §1

In the next assay the test system is U-937. The assay can be described thus: Cytotoxicity against human U937 cells by MTT assay. It is filed as functional, cell-based. The procedure, abridged: as §2
The subject of another assay is BGC-823. The assay can be described thus: Cytotoxicity against human BGC823 cells by MTT assay. Type of assay: functional, cell-based. The procedure, abridged:
as §2

Another assay concerns K562. The assay can be described thus: Cytotoxicity against human K562 cells by MTT assay. It is filed as functional, cell-based. In short, it runs like this: as §2

Structures are written as SMILES.

For `CC[C@@H](C)[C@H]1NC(=O)[C@@H](C)NC(=O)c2ccccc2NC(=O)[C@@H]([C@@H](O)c2ccccc2)N(C)C1=O`, the IC50 in the assay on Influenza A virus [1] amounted to 15 µM; in the assay with MOLT-4, 6.2 µM; in the assay with Influenza A virus [2] it was 8.1 µM; in the assay with U-937 it was 6.4 µM.

As for `CC(=O)O[C@H]1C(=O)[C@@]2(C)[C@H]([C@H](OC(=O)c3ccccc3)[C@]3(O)C[C@H](OC(=O)[C@H](O)[C@@H](NC(=O)c4ccccc4)c4ccccc4)C(C)=C1C3(C)C)[C@]1(OC(C)=O)CO[C@@H]1C[C@@H]2O` [PACLITAXEL], the IC50 with BGC-823 worked out at 0.0035 µM; with K562, 0.0049 µM; with MOLT-4 it was 0.0018 µM; in the assay on U-937, 0.0019 µM.

On to `NC(=O)c1ncn([C@@H]2O[C@H](CO)[C@@H](O)[C@H]2O)n1` [RIBAVIRIN], for which the half-maximal inhibitory concentration (IC50) in the assay with Influenza A virus [1] was 20.2 µM; in the assay on Influenza A virus [2], 0.41 µM.

Broadly, the IC50 is the concentration at which inhibition is half-maximal. A low value points to inhibition by little substance.
